Among the data in ChEMBL document CHEMBL1122954, “Synthesis and antiallergic activity of some quinolinones and imidazoquinolinones” (1985) are Activity and Normal weight gain values, retold here.

What all share (format): functional
The subject of assay [1] is Rattus norvegicus. Kind of assay: Antiallergic activity determined by rat passive cutaneous anaphylaxis (PCA) assay when administered intraperitoneally at dose 60 mg/kg. As to conditions: route intraperitoneal.
Assay [2] deals with Rattus norvegicus. Kind of assay: Antiallergic activity by rat passive cutaneous anaphylaxis (PCA) assay when administered perorally at dose 100 mg/kg. As to conditions: route oral.
Assay [3] relates to Rattus norvegicus. Kind of assay: Percentage normal weight gain when dosed at 200 mg/kg on day one of the 2-week study in rat. A digest of the protocol: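 Male Sprague-Dawley rats, fasted 16 h, given a single oral dose in 0.1% Methocel; controls got vehicle. Groups of 8–10, weighed daily at about the same time over 2 weeks. Gain over the first 4 days compared with expected gain from standard growth charts for age and strain. Mean % of normal weight gain ± standard error.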

With `CCOC(=O)c1cnc2c(N)cc(C)cc2c1O`, the Activity with Rattus norvegicus [1] is -2.
For `CCOC(=O)c1cn2cnc3cccc(c1=O)c32`, the Activity in the assay on Rattus norvegicus [2] came to 70; in the assay with Rattus norvegicus [1], 100. Besides, the Normal weight gain with Rattus norvegicus [3] is -6%.
For `COC(=O)c1cc(O)c2cccc(N)c2n1`, in that order: 3, 10 and 100%.
Turning to `O=C([O-])c1cc(=O)c2c(OCC(O)COc3cccc4oc(C(=O)[O-])cc(=O)c34)cccc2o1.[Na+].[Na+]` [CROMOLYN SODIUM], the Activity is reported as 2 in the assay on Rattus norvegicus [2] and 100 in the assay on Rattus norvegicus [1].
As for `CCOC(=O)c1cn2c(C)nc3cccc(c1=O)c32`, the Activity in the assay on Rattus norvegicus [2] amounted to 83; with Rattus norvegicus [1], 95. Besides, in the assay on Rattus norvegicus [3], the Normal weight gain is given as -49%.
The like results for `COC(=O)c1cc(O)c2cccc([N+](=O)[O-])c2n1` were, in that order, 8, 66 and 104%.
Take `CCOC(=O)c1cnc2c(N)cccc2c1O`: in the assay on Rattus norvegicus [1], the Activity is reported as 19. For the same molecule, the Normal weight gain in the assay on Rattus norvegicus [3] was 86%.
As for `CCOC(=O)c1cnc2c([N+](=O)[O-])cccc2c1O`, the Activity is -2 in the assay with Rattus norvegicus [2] and 13 in the assay on Rattus norvegicus [1]. In addition, the Normal weight gain in the assay on Rattus norvegicus [3] is given as 106%.
For the molecule `CCO/C(C)=N/c1cccc2c(O)cc(C(=O)OC)nc12`, in the assay with Rattus norvegicus [1], the Activity is 24.
Consider `COC(=O)c1cc(=O)c2cccc3ncn1c32`, for which the Activity in the assay with Rattus norvegicus [2] stood at 1; with Rattus norvegicus [1], 16. Besides, in the assay with Rattus norvegicus [3], the Normal weight gain amounted to 68%.
Regarding `O=CNc1cccc2c(O)c(C(=O)O)cnc12`, the results for the Activity in the assay with Rattus norvegicus [2] and with Rattus norvegicus [1] were 0 and 62, respectively.
`CCOC(=O)c1cnc2c(NC=O)cccc2c1O`: the Activity worked out at 76 in the assay on Rattus norvegicus [2] and 67 with Rattus norvegicus [1]. Also, the Normal weight gain with Rattus norvegicus [3] was -26%.
As to `CCOC(=O)c1cn2cnc3cc(C)cc(c1=O)c32`, the Activity with Rattus norvegicus [2] is listed as 70; with Rattus norvegicus [1], 3.
For the molecule `O=CNc1cccc2c(O)cc(C(=O)O)nc12`, the figures for the Activity in the assay with Rattus norvegicus [2] and in the assay with Rattus norvegicus [1] were 16 and 91, respectively.
